Source: ChEMBL document CHEMBL1127026, “Novel antagonists of 5-HT3 receptors. Synthesis and biological evaluation of piperazinylquinoxaline derivatives” (J Med Chem, 1993)

Legend:
[1] = system: 5-HT3 receptor (Cavia porcellus); assay: Tested for the antagonistic activity against 5-hydroxytryptamine 3 receptor from guinea pig ileum; parameters: concentration or dose not given beside the values; settings: concentration not given here
[2] = molecular target: Serotonin 2 (5-HT2) receptor (Rattus norvegicus) (UniProt P30994+P08909+P14842); assay: Tested for antagonistic activity against 5-hydroxytryptamine 2 receptor from rat thoracic aorta; assay type: functional, tissue-based; parameters: concentration or dose not given beside the values; settings: concentration not given here
Summary of the method: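 Thoracic aorta rings (2-3 mm) from male Wistar rats (200-250 g), resting tension 1.5 g, equilibrated 60-90 min. Contracted with 5-HT 3×10^-6 M, taken as 100%. Compounds at 10^-5 M were incubated for 30 min before 5-HT was re-added. Inhibition given as % of the prior response. Means ± SE of 4-6 experiments.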

Rattus norvegicus = assay: Tested in vivo for antagonistic activity to bradycardic effect of 5-HT in anesthetized rats; assay type: functional; settings: read-out: ID50
Summary of the method: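 Male Sprague-Dawley rats (500-550 g), urethane 1 g/kg ip. Heart rate derived from carotid arterial pressure. Serotonin 4 μg/kg iv bolus every 15 min; compounds given iv via the jugular vein 2 min before serotonin. Percent inhibition of bradycardia recorded; ID50 by Litchfield-Wilcoxon.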

[3] = molecular target: T1, Serotonin 3 (5-HT3) receptor (Rattus norvegicus, UniProt P35563+Q9JJ16); assay: Displacement of binding of [3H]-BRL 43694 to 5-hydroxytryptamine 3 receptor in rat cerebral cortex; assay type: tissue-based
T1 sequence (P35563 whole entry): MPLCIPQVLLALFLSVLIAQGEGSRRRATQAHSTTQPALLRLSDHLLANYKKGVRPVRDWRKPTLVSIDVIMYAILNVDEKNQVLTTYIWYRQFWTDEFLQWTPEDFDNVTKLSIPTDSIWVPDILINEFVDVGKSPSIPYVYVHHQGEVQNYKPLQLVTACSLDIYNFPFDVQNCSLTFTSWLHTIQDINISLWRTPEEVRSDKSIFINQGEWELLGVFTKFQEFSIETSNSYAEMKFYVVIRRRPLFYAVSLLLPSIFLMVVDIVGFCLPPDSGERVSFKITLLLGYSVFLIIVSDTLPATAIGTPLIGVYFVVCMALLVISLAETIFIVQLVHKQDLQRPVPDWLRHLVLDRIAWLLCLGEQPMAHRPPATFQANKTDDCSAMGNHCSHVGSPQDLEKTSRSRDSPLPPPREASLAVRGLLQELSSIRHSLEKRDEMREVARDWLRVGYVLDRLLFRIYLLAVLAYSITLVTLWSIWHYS
T1 sequence (Q9JJ16 whole entry): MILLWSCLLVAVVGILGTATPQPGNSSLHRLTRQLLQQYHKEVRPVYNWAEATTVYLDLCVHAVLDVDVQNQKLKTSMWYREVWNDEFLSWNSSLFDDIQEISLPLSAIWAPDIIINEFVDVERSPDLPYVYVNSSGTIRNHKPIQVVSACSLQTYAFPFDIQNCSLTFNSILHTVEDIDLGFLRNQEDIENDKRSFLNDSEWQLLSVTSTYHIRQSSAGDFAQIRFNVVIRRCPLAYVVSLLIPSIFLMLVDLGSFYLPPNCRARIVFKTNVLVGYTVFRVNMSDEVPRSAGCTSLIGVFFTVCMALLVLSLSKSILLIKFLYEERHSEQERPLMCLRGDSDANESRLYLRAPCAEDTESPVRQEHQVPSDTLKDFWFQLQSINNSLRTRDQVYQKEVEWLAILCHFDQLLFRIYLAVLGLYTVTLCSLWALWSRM

Cavia porcellus = species on record: Cavia porcellus; assay: Antagonism to 2-methyl-5-HT induced contractions in guinea pig ileum; assay type: functional; settings: read-out: pA2 (converted)
Summary of the method: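 Isometric recording at 0.5 g resting tension in physiological salt solution gassed with 95% O2/5% CO2 at 37 °C, after 30-min equilibration. Tissue incubated 30 min with a single antagonist concentration before agonist; pA2 calculated against 2-methyl-5-HT by Furchgott's single-concentration method, […]. Means of three to six experiments.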

[4] = molecular target: Serotonin 1 (5-HT1) receptor (Rattus norvegicus, UniProt P28564+P30940+P19327+P28565); assay: Displacement of binding of [3H]-5-HT to 5-hydroxytryptamine 1 receptor in rat cerebral cortex; assay type: tissue-based
Summary of the method: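 Rat cortical membranes homogenized in 50 mM Tris-HCl, centrifuged, pre-incubated at 37 °C for 10 min, then resuspended with 0.1% ascorbic acid and 10 μM pargyline. Incubated with 0.3 nM [3H]-5-HT for 10 min at 37 °C. Nonspecific binding defined with 10 μM 5-HT. Filtered and counted by scintillation. Means of 3-6 experiments.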

Serotonin 2 (5-HT2) receptor (Rattus norvegicus), sequence (P08909 whole entry, looked up): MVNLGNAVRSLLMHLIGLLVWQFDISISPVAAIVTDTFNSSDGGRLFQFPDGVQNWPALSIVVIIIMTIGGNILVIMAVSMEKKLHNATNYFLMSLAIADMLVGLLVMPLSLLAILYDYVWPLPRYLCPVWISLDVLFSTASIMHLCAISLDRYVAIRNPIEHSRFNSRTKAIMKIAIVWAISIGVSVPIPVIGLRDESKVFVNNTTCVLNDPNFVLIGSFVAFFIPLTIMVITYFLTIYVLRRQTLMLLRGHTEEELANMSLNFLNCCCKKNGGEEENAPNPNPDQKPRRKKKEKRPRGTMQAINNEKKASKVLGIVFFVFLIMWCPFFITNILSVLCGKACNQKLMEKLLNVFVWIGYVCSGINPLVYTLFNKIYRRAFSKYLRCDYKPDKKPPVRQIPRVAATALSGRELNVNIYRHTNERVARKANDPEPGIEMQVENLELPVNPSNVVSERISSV
Serotonin 2 (5-HT2) receptor (Rattus norvegicus), sequence (P14842 whole entry, looked up): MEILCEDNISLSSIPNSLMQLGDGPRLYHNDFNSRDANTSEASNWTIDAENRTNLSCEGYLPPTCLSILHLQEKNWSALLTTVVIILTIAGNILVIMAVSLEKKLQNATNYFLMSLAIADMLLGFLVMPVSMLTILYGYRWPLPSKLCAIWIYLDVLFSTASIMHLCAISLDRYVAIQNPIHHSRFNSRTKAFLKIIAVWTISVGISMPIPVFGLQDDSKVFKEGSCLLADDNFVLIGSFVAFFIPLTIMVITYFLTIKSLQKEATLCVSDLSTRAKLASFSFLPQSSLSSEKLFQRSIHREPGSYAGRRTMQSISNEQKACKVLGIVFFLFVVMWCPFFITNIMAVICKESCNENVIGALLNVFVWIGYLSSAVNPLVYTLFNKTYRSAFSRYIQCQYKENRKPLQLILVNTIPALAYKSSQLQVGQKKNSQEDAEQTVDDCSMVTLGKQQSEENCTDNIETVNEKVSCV
Serotonin 2 (5-HT2) receptor (Rattus norvegicus), sequence (P30994 whole entry, looked up): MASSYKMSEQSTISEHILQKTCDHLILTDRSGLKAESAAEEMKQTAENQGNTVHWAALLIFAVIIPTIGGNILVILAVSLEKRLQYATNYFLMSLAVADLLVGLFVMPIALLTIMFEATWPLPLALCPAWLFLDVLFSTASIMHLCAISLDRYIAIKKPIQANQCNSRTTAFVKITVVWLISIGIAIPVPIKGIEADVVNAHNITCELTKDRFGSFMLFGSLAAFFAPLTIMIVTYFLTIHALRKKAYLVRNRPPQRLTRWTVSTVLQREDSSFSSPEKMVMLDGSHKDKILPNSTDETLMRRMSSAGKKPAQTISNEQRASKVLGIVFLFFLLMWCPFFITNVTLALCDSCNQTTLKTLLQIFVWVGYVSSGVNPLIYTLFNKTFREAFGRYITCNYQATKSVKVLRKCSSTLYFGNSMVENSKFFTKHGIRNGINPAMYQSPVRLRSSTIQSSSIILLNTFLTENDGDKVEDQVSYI

| Compound | inhibition [1] | inhibition [2] | Ki [3] | Ki [4] | ED50 (Rattus norvegicus) | Kb (Cavia porcellus) |
| --- | --- | --- | --- | --- | --- | --- |
| N#Cc1nc2ccccc2nc1N1CCN(c2ccc(Cl)cc2)CC1 | 11% | 7% |  |  |  |  |
| N#Cc1nc2ccccc2nc1N1CCN(Cc2ccc3c(c2)OCO3)CC1 | 28.4% |  |  |  |  |  |
| N#Cc1nc2ccccc2nc1N1CCN(c2ccc([N+](=O)[O-])cc2)CC1 | 18% |  |  |  |  |  |
| N#Cc1nc2ccccc2nc1N1CCNCC1 | 63.7% | 9.1% | 90 nM | 345 nM | 0.027 mg/kg | 1580 nM |
| CN1CCN(c2nc3ccccc3nc2C#N)CC1 | 48.4% |  |  |  |  |  |
| Cc1nccn1CC1CCc2c(c3ccccc3n2C)C1=O (centres undefined) [ONDANSETRON] |  | 0.6% |  |  | 0.0004 mg/kg | 126 nM |
| N#Cc1nc2ccccc2nc1N1CCN(c2ccccc2)CC1 | 21.9% | 8.4% |  |  |  |  |
| N#Cc1nc2ccccc2nc1N1CCN(c2ccc(F)cc2)CC1 | 21.4% |  |  |  |  |  |
| CN1[C@@H]2CC[C@H]1C[C@@H](OC(=O)c1c[nH]c3ccccc13)C2.Cl |  | 2.4% | 3.8 nM | > 1000 nM | 0.002 mg/kg | 3.98 nM |
| N#Cc1nc2ccccc2nc1N1CCN(c2cccc(C(F)(F)F)c2)CC1 | 39.5% | 18.3% |  |  |  |  |
| N#Cc1nc2cc([N+](=O)[O-])ccc2nc1N1CCNCC1 | 7.7% |  |  |  |  |  |

More lines, main results first:

| inhibition [1] | inhibition [2] | Ki [3] | Ki [4] | Compound | ED50 (Rattus norvegicus) | Kb (Cavia porcellus) |
| --- | --- | --- | --- | --- | --- | --- |
| 29.2% | 25% |  |  | N#Cc1nc2ccccc2nc1N1CCN(CCc2ccccc2)CC1 |  |  |
| 15.8% | 4.6% |  |  | Cc1ccc(N2CCN(c3nc4ccccc4nc3C#N)CC2)cc1 |  |  |
| 12.5% |  |  |  | CCCCN1CCN(c2nc3ccccc3nc2C#N)CC1 |  |  |
| 63.3% | 12.5% | 40 nM | > 1000 nM | CCCN1CCN(c2nc3ccccc3nc2C#N)CC1 | 0.38 mg/kg | 1000 nM |
| 3.5% | 4.6% |  |  | COc1cccc(N2CCN(c3nc4ccccc4nc3C#N)CC2)c1 |  |  |
| 43.5% |  |  |  | CCN1CCN(c2nc3ccc(N)cc3nc2C#N)CC1 |  |  |
| 14.4% | 5.1% |  |  | CCOC(=O)CN1CCN(c2nc3ccccc3nc2C#N)CC1 |  |  |
| 21.3% |  |  |  | CCN1CCN(c2nc3ccc([N+](=O)[O-])cc3nc2C#N)CC1 |  |  |
| 7.4% |  |  |  | CC(=O)c1ccc(N2CCN(c3nc4ccccc4nc3C#N)CC2)cc1 |  |  |
|  | 9.1% | 8 nM | > 1000 nM | C=CCN1CCN(c2nc3ccccc3nc2C#N)CC1 | 0.02 mg/kg | 0.0631 nM |
| 18% | 3.9% |  |  | CCCCCN1CCN(c2nc3ccccc3nc2C#N)CC1 |  |  |
| 80.5% | 9.1% | 100 nM | > 1000 nM | CCN1CCN(c2nc3ccccc3nc2C#N)CC1 | 0.015 mg/kg | 63.1 nM |
| 10.6% |  |  |  | COc1ccccc1N1CCN(c2nc3ccccc3nc2C#N)CC1 |  |  |
| 12.4% | 20.5% |  |  | N#Cc1nc2ccccc2nc1N1CCN(Cc2ccccc2)CC1 |  |  |
